Data from PubChem BioAssay.
Records with an inconclusive call do not appear.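 Rule for the calls, unless noted: active = RAM network inhibition above 8.4% in each of two replicates, 3 SD over the compound average; inconclusive = above 8.4% inhibition in only one replicate; inactive = 8.4% inhibition or less in each replicate.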

What was measured:
[1] = S. cerevisiae growth inhibition in permissive medium (OD615), pilot counter-assay for S. cerevisiae lifespan shortening project, permissive growth control (AID 705;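 active = growth inhibition above 25% in both replicates, a cutoff set 3 SD above the mean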); conditions: OD615, 24 h, at 10 µM, stronger effect = higher value
How it was run: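 System – S. cerevisiae with engineered DeaD lifespan system · Buffer or medium – SC raffinose/galactose permissive medium · Schedule – cells pre-grown 4 h, then 24 h compound exposure, 30 °C humidified · Technique – culture turbidity as optical density at 615 nm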

[2] = S. cerevisiae growth inhibition in restrictive medium, OD615, pilot screen, restrictive growth control, yeast lifespan reduction project (AID 706;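 active = growth inhibition above a set limit, 3 SD over mean compound inhibition, in both replicates, cut at about 43% in these data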;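 note: modified DeaD lifespan yeast strain shifted to restrictive glucose medium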); conditions: OD615, 48 h, at 10 µM, stronger effect = higher value
How it was run: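 Material: engineered S. cerevisiae DeaD strain / Medium: glucose-based CSMM-D restrictive medium / Compound: single dose of 10 µM compound final, 0.25% DMSO / Timing: 4 h pre-incubation, 48 h exposure at 30 °C / Technique: OD615 absorbance reading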

[3] = doxorubicin toxicity protection in MRP-1 cells – H69AR cells, CellTiter-Glo, duplicate, MRP-1 activator project, pilot screen (AID 807;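 active = viability increase at or above a cutoff of the median across tested compounds plus 3 SD, cut at about 8.5% in these data, passing the limit was not always enough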;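 note: compound pretreatment 18-22 h then 72 h combined with doxorubicin; 0% = doxorubicin alone and 100% = vehicle without doxorubicin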); conditions: H69AR viability with doxorubicin, CellTiter-Glo luminescence; at 10 µM; stronger effect = higher value
[4] = viability of HCT116 without oncogenic beta-catenin – human colon tumor cells, pilot screen (AID 823;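 active = cell viability at or below a set limit in both duplicate runs, the limit being the all-compound median minus 4 SD, cut at about 23% in these data, passing the limit was not always enough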;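 note: 0% = wells killed by 20 µM Hyamine and 100% = untreated DMSO cell wells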); conditions: HCT116 beta-catenin knockout viability, CellTiter-Glo, 60 h; at 10 µM; stronger effect = lower value
[5] = RAM pathway blockade in budding yeast – dse1pr::URA3 reporter, 5-FOA selection, pilot screen (AID 869;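 active = inhibition over a set limit, the all-compound mean plus 3 SD, in both replicate runs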;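 note: 0% = DMSO wells with no growth and 100% = 10 µM 1-NA-PP1 with full growth; RAM network block rescues cells from 5-FOA so hits raise OD615 growth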); conditions: S. cerevisiae dse1pr::URA3 5-FOA growth, OD615, 2 d; at 10 µM; stronger effect = higher value; strain carries analog-sensitive mutant Cbk1 kinase
[6] = RAM signaling pathway blockade in yeast – S. cerevisiae, Pdr1DBD-CYC8 efflux-inhibited sensitized strain, primary screen (AID 1298);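 note: 0% = DMSO untreated cells without growth and 100% = 10 µM 1-NA-PP1 full growth; higher means more yeast growth rescued from 5-FOA killing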; conditions: S. cerevisiae cbk1-as DSE1-URA3 strain, 5-FOA growth OD615, 2 d; at 50 µM; stronger effect = higher value

S=c1nc(-c2ccccc2)n(CCCN2CCOCC2)c2c1CCCC2
inactive: growth inhibition [1] -2.74% | growth inhibition [2] 23.8% | viability increase [3] -4.35% | viability [4] 103% | inhibition [5] 0.18% | RAM network inhibition [6] 3.63%

CCOC(=O)Nc1cc(C(=O)OCC)c(C)nc1C
inactive: growth inhibition [1] -8.02% | growth inhibition [2] -10% | viability increase [3] -1.85% | viability [4] 98.7% | inhibition [5] 1.25% | RAM network inhibition [6] 0.73%

c1coc(CNc2nc3sc4c(c3c3ncnn23)CCCC4)c1
inactive: growth inhibition [1] -19.5% | growth inhibition [2] 0.565% | viability increase [3] -2.99% | viability [4] 99.4% | inhibition [5] 2.65% | RAM network inhibition [6] 3.48%

CCOC(=O)CNC(=O)c1cn(C)c(=O)c2cc(OC)c(OC)cc12
inactive: growth inhibition [1] -29.2% | growth inhibition [2] -3.25% | viability increase [3] -2.81% | viability [4] 86.5% | inhibition [5] 0.24% | RAM network inhibition [6] 2.87%

CCC(=O)c1cn(CC(=O)NCC2CCCO2)c2ccccc12 (stereo unspecified)
inactive: growth inhibition [1] 0.725% | growth inhibition [2] 12.5% | viability increase [3] -3.8% | viability [4] 96.7% | inhibition [5] 2.02% | RAM network inhibition [6] 1.98%

CC1(C)Cc2c(c(=S)nc(-c3ccccc3)n2CCOCCO)CO1
inactive: growth inhibition [1] -16.5% | growth inhibition [2] 19.6% | viability increase [3] -2.12% | viability [4] 98.2% | inhibition [5] 0.775% | RAM network inhibition [6] 4.58%

Cc1ccc(-c2nc(S(=O)(=O)c3ccc(F)cc3)c(SCC(=O)NCC3CCCO3)o2)cc1 (stereo unspecified)
inactive: growth inhibition [1] -6.27% | growth inhibition [2] 1.93% | viability increase [3] -6.02% | viability [4] 93.6% | inhibition [5] 0.14% | RAM network inhibition [6] 0.57%

CCn1cc(C(=O)NC2CCCCCC2)c2cc(OC)c(OC)cc2c1=O
inactive: growth inhibition [1] -29.2% | growth inhibition [2] 1.87% | viability increase [3] -3.91% | viability [4] 76.3% | inhibition [5] 2.02% | RAM network inhibition [6] 4.11%

Cc1cc(NC(=O)CN2CCN(c3ncccn3)CC2)no1
inactive: growth inhibition [1] -7.78% | growth inhibition [2] -9.4% | viability increase [3] -1.38% | viability [4] 98.6% | inhibition [5] 0.71% | RAM network inhibition [6] 3.12%

CC1CCN(CCNC(=O)c2ccc(NC(=O)C3CCCO3)cc2)CC1 (stereo unspecified)
inactive: growth inhibition [1] -16.1% | growth inhibition [2] -2.63% | viability increase [3] -1.69% | viability [4] 103% | inhibition [5] 1.95% | RAM network inhibition [6] 3.74%

c1ccc(-n2ncc3c2ncn2c(C4CCCCC4)nnc32)cc1
inactive: growth inhibition [1] -12.6% | growth inhibition [2] -6.54% | viability increase [3] 0.09% | viability [4] 96.1% | inhibition [5] 1.33% | RAM network inhibition [6] 2.45%
